We go through three compounds from ChEMBL document CHEMBL4196166 (J Med Chem, 2018).

Structures are written as SMILES.

Data set [1] addresses T1, Urokinase-type plasminogen activator (Homo sapiens, UniProt P00749). In words: Inhibition of human kidney uPA using Z-Gly-Gly-Arg-AMC as substrate measured over 15 mins by fluorescence assay.
Data set [2] deals with T1, Urokinase-type plasminogen activator. The experiment in a line: Inhibition of human kidney uPA using chromogenic H-D-Ile-L-Pro-L-Arg-p-nitoraniline as substrate by fluorescence assay. Summed up:
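Enzyme was uPA from human kidney cells at 10 nM final. […] Absorbance change at 405 nm gave initial rates. IC50 from a sigmoidal fit of % residual activity vs log concentration.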

In data set [3] the target is Tissue-type plasminogen activator (Homo sapiens, UniProt P00750). The experiment in a line: Inhibition of tPA (unknown origin) using chromogenic H-D-Ile-L-Pro-L-Arg-p-nitoraniline as substrate by […].
In the next data set the target is Plasminogen (Homo sapiens, UniProt P00747). In words: Inhibition of plasmin (unknown origin) using chromogenic H-D-Ile-L-Pro-L-Arg-p-nitoraniline as substrate by […].
The next data set addresses Prothrombin (Homo sapiens, UniProt P00734). In words: Inhibition of thrombin (unknown origin) using chromogenic H-D-Ile-L-Pro-L-Arg-p-nitoraniline as substrate by […].
Another data set concerns the target Plasma kallikrein (Homo sapiens, UniProt P03952). In words: Inhibition of human plasma kallikrein using chromogenic L-pyroGlu-L-Pro-L-Arg-p-nitroaniline as substrate by fluorescence assay.
For another data set, the target named is Coagulation factor XI (Homo sapiens, UniProt P03951). In words: Inhibition of factor 11a (unknown origin) using chromogenic L-pyroGlu-L-Pro-L-Arg-p-nitroaniline as substrate by […].
In another data set the target is Coagulation factor X (Homo sapiens, UniProt P00742). In words: Inhibition of factor 10a (unknown origin) using chromogenic H-D-Ile-L-Pro-L-Arg-p-nitoraniline as substrate by fluorescence assay.
The target of data set [4] is Vitamin K-dependent protein C (Homo sapiens, UniProt P04070). In words: Inhibition of activated protein C (unknown origin) using chromogenic L-pyroGlu-L-Pro-L-Arg-p-nitroaniline as substrate by fluorescence assay.
The subject of another data set is HepG2. In words: Cytotoxicity against human HepG2 cells assessed as reduction in cell viability after 48 hrs by CellTiter 96 Aqueous One solution cell proliferation assay. Format: functional, cell-based. To be noted: HepG2, 48 h. The gist of the method:
(§1)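 Cells grown in DMEM high glucose with 10% heat-inactivated FCS, seeded at 5000/well and left 18 h. Compounds added at 1 nM–100 µM final (0.2% vehicle), n = 4 wells per concentration, with colour blanks. After 48 h, MTS reagent added for 2 h and A490 read. IC50 from a variable-slope sigmoidal fit.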

Another data set has as its system HEK293. In words: Cytotoxicity against HEK293 cells assessed as reduction in cell viability after 48 hrs by CellTiter 96 Aqueous One solution cell proliferation assay. To be noted: Homo sapiens, HEK293, 48 h. Format: cell-based. The gist of the method: as §1
A further data set relates to HT-1080. In words: Cytotoxicity against human HT1080 cells assessed as reduction in cell viability after 48 hrs by CellTiter 96 Aqueous One solution cell proliferation assay. The settings on record: HT-1080, 48 h. Format: functional, cell-based. The gist of the method: as §1
The target in data set [5] is Urokinase-type plasminogen activator (Mus musculus, UniProt P06869). The experiment in a line: Inhibition of mouse uPA using Z-Gly-Gly-Arg-AMC as substrate after 15 mins by fluorescence assay.
For data set [6], the target named is T2, Epithelial sodium channel subunit alpha (Homo sapiens, UniProt P37088).
T2 sequence (P37088 whole entry): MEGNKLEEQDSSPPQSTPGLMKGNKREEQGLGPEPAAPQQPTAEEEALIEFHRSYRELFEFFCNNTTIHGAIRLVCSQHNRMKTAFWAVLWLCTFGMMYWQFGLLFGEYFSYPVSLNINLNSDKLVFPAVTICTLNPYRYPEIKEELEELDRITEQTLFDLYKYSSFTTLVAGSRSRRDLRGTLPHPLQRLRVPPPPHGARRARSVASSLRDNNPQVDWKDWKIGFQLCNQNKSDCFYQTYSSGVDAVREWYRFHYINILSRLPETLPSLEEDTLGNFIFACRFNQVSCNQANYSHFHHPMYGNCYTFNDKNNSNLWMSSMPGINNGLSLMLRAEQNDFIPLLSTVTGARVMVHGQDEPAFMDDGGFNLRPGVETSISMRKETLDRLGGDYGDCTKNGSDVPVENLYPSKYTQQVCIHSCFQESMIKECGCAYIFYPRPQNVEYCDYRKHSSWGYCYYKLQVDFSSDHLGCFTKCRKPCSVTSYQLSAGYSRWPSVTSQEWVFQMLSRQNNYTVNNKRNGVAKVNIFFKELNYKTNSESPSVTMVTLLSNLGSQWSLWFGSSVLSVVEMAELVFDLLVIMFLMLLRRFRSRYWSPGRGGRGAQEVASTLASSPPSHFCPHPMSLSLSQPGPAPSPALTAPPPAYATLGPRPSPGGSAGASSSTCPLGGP
In words: Inhibition of S-3969-stimulated recombinant human ENaC alpha subunit expressed in HEK293 cells at 10 uM preincubated for 5 mins followed by S-3969 stimulation by FLIPR assay. Format: cell-based. The settings on record: hek293, 10 µM. The gist of the method: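 HEK-293 cells transfected with human ENaC α, β and γ cDNA together, plated at 20 000 cells/well, incubated overnight at 37 °C. Loaded with membrane-potential red dye for 30 min at 37 °C. Compound preincubated 5 min in HEPES-buffered salt solution (pH 7.4, 0.3% DMSO), then stimulated with 1 µM S-3969, read on FLIPR. Signal normalized to agonist alone (100%) and agonist plus 30 µM benzamil (0%). n = 4 wells.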

In data set [7] the test system is Rattus norvegicus. In words: Diuretic effect in Sprague-Dawley rat assessed as increase in acetazolamide-induced urine volume at 1.5 mg/kg, iv measured after 6 hrs post dose relative to acetazolamide-treated control. In kind it is ADME, organism-based. To be noted: in vivo. The gist of the method: (§2)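 Male 21-week-old Sprague-Dawley rats, 8 per group. One ip injection of 25 mg/kg acetazolamide (25 mg/mL in 0.9% saline, 1 mL/kg) or vehicle, then one iv injection of 1.5 mg/kg compound (1.5 mg/mL, 1 mL/kg) in 50 mM acetate buffer pH 5.5/5% DMSO, with 0.5% Tween-80 for some compounds. Total urine collected in metabolic cages over 6 h. Urine Na+ and K+ measured on a biochemistry analyzer. Mean ± SEM reported.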

Data set [8] relates to Rattus norvegicus. In words: Antikaliuretic effect in Sprague-Dawley rat assessed as increase in acetazolamide-induced Na+ excretion at 1.5 mg/kg, iv measured after 6 hrs post dose relative to acetazolamide-treated control. Format: ADME, organism-based. To be noted: in vivo. Summed up:
as §2

Data set [9] concerns Rattus norvegicus. In words: Antikaliuretic effect in Sprague-Dawley rat assessed as decrease in acetazolamide-induced K+ excretion at 1.5 mg/kg, iv measured after 6 hrs post dose relative to acetazolamide-treated control. The settings on record: in vivo. Also noted: scale not given: the % may be the effect or the level left. In kind it is ADME, organism-based. Summed up: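 Male 21-week-old Sprague-Dawley rats, 8 per group. Given 25 mg/kg acetazolamide ip (0.9% saline), then 1.5 mg/kg compound iv (50 mM acetate buffer pH 5.5/5% DMSO, plus 0.5% Tween-80 for some analogs). Vehicle-only group included. Total urine collected in metabolic cages over 6 h. Urine Na+ and K+ measured on a biochemistry analyzer; compared with acetazolamide controls.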

Vitamin K-dependent protein C, sequence (P04070 43-197 limits assumed): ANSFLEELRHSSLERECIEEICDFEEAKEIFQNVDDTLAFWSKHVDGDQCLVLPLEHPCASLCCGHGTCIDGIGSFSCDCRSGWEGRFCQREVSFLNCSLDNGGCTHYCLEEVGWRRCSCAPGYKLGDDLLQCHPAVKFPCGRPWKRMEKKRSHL
Vitamin K-dependent protein C, sequence (P04070 212-461 limits assumed): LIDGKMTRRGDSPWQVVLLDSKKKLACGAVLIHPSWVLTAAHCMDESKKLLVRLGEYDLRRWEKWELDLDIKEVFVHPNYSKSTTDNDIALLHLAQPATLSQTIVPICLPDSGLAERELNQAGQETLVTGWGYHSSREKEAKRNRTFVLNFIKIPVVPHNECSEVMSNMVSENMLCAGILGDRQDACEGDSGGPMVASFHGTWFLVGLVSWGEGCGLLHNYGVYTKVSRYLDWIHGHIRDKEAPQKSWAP
Urokinase-type plasminogen activator (Mus musculus, UniProt P06869), sequence (P06869 21-178 limits assumed): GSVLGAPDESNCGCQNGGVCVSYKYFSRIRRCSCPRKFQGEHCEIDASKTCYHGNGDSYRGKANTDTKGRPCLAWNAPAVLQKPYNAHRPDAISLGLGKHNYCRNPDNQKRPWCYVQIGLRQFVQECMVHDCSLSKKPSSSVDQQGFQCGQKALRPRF
Urokinase-type plasminogen activator (Mus musculus, UniProt P06869), sequence (P06869 180-433 limits assumed): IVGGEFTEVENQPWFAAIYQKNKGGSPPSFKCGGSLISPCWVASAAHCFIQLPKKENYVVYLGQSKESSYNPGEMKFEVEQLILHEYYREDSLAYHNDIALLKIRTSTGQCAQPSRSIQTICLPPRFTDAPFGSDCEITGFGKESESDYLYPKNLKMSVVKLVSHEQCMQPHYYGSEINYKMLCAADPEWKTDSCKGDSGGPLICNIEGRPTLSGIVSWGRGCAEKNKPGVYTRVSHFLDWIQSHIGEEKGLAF
Coagulation factor X, sequence (P00742 41-179 limits assumed): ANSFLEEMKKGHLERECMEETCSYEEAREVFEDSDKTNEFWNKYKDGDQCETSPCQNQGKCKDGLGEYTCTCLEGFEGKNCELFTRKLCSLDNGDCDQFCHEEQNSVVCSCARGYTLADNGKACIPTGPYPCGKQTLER
Coagulation factor X, sequence (P00742 235-488 limits assumed): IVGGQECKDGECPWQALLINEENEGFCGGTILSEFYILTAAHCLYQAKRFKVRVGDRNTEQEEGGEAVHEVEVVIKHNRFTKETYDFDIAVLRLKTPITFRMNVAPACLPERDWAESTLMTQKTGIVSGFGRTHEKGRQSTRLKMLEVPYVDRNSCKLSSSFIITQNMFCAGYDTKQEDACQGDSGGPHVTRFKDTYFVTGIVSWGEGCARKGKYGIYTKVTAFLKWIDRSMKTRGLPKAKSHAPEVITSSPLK
Tissue-type plasminogen activator, sequence (P00750 whole entry): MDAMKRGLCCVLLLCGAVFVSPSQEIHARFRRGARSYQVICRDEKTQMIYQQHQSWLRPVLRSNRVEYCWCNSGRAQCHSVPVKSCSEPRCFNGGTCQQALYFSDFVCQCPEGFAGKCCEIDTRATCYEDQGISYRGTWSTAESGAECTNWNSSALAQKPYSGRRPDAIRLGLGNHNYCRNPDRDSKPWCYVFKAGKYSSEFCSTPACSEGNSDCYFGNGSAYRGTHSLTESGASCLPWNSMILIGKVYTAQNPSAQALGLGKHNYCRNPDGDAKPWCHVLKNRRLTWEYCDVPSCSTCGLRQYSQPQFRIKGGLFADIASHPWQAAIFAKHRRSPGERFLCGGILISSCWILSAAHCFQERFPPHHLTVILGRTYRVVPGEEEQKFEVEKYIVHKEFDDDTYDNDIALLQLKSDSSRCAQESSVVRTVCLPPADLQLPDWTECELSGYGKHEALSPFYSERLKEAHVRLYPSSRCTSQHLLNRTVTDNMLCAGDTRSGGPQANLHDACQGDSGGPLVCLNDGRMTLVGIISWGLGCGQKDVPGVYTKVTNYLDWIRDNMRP
Plasma kallikrein, sequence (P03952 20-390 limits assumed): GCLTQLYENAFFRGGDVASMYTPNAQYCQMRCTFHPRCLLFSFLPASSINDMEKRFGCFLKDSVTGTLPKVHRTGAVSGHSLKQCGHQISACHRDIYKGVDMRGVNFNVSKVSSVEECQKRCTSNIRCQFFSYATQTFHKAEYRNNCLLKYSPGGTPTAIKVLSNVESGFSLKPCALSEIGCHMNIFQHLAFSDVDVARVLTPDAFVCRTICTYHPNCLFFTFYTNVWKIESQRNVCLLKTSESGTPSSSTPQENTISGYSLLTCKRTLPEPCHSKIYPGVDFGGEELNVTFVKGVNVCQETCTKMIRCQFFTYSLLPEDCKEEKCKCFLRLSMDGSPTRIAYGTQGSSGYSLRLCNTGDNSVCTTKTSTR
Plasma kallikrein, sequence (P03952 391-638 limits assumed): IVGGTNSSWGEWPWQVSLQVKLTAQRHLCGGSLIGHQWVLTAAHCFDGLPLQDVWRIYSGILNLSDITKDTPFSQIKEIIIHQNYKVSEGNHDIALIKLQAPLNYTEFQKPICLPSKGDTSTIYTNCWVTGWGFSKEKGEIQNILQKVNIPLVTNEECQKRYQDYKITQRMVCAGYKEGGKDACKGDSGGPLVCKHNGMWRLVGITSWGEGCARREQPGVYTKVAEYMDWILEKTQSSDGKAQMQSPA
Plasminogen, sequence (P00747 97-580 limits assumed): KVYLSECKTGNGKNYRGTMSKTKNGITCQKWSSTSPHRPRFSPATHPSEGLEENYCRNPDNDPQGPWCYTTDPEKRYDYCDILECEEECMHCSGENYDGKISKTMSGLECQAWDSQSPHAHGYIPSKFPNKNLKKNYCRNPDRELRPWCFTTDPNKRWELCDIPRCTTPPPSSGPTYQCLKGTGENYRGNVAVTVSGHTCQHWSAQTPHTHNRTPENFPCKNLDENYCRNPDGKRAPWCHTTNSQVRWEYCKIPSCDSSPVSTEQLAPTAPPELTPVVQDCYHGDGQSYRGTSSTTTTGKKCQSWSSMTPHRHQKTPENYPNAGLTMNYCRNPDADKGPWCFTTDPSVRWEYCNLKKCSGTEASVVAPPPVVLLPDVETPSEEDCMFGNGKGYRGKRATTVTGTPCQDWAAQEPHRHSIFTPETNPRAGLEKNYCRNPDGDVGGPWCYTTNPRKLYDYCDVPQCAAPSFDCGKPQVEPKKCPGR
Plasminogen, sequence (P00747 581-810 limits assumed): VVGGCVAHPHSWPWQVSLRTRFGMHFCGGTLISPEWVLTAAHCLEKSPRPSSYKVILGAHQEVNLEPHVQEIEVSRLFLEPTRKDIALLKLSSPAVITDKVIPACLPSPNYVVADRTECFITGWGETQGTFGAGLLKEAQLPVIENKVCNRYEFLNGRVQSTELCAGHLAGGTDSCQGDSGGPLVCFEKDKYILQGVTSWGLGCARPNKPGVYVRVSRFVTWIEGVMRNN
Coagulation factor XI, sequence (P03951 19-387 limits assumed): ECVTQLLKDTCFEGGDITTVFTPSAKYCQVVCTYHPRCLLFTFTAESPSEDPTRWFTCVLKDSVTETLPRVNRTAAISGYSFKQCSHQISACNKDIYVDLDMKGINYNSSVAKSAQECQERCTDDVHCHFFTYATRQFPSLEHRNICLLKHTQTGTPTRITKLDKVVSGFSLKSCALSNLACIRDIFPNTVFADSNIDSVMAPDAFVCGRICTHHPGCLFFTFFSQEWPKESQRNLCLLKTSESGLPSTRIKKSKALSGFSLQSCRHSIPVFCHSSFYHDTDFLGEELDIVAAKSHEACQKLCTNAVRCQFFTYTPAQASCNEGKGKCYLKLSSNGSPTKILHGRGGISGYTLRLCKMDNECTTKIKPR
Coagulation factor XI, sequence (P03951 388-625 limits assumed): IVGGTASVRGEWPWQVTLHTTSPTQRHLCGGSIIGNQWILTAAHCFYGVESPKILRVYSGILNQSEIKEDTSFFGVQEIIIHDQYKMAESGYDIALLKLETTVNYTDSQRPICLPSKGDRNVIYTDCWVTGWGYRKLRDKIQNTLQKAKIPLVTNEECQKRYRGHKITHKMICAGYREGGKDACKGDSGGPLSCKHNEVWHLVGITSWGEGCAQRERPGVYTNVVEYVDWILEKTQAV

Usually Ki stands for the dissociation constant of the complex between target and ligand, obtained from inhibition or displacement. For orientation: IC50 means the concentration at which inhibition is half-maximal. With `N=C(N)NC(=O)c1nc(Cl)c(N2CCCCCC2)nc1N` [N,N-HEXAMETHYLENEAMILORIDE], the results for the inhibition constant Ki in data set [1] and in data set [5] were 1.36 µM and 9.31 µM, respectively. Besides, the IC50 in data set [2] was 2.4 µM; in data set [3], more than 10 µM; at Plasminogen, more than 10 µM; on Prothrombin, more than 10 µM; on Plasma kallikrein it was more than 50 µM; at Coagulation factor XI, more than 50 µM. For the same compound, the half-inhibitory concentration (IC50) against Coagulation factor X was more than 50 µM; in data set [4], more than 50 µM; with HepG2, 20.2 µM; with HEK293 it was 2.8 µM; in the data set with HT-1080, 6.6 µM. In [6], the “inhibition (INH)” value is given as “Not Active”. Besides, the Activity result with Rattus norvegicus [7] is recorded as “Non-Toxic”; with Rattus norvegicus [8] it was “Non-Toxic”; with Rattus norvegicus [9] it was 24%.

For `N=C(N)NC(=O)c1nc(-c2cc3ccccc3o2)c(N2CCCCCC2)nc1N`, the results for the Ki in [1] and in data set [5] were 0.183 µM and 1.8 µM, respectively. Also, the IC50 in data set [2] is 0.53 µM; in [3], more than 10 µM; against Plasminogen it was more than 10 µM; at Prothrombin, more than 10 µM; against Plasma kallikrein, 11.3 µM; against Coagulation factor XI, 31 µM. Besides, the IC50 at Coagulation factor X is more than 50 µM; in data set [4], more than 50 µM; in the data set with HepG2 it was 12.7 µM; with HEK293, 3.1 µM; with HT-1080, 4.6 µM. The “inhibition (INH)” value in data set [6] is given as “Not Active”. Also, the Activity result with Rattus norvegicus [7], with Rattus norvegicus [8] and with Rattus norvegicus [9] was “Non-Toxic” each time.

In the case of `COc1ncc(-c2nc(C(=O)NC(=N)N)c(N)nc2N2CCCCCC2)cn1`, the Ki was 0.053 µM in [1] and 1.61 µM in data set [5]. The IC50 in data set [2] was 0.039 µM; in data set [3], more than 20 µM; against Plasminogen, more than 20 µM; against Prothrombin it was more than 20 µM; against Plasma kallikrein, more than 50 µM; against Coagulation factor XI it was more than 50 µM. Besides, the IC50 is more than 50 µM at Coagulation factor X; more than 50 µM in data set [4]; 57.3 µM with HepG2; 74.9 µM with HEK293; 44.8 µM in the data set on HT-1080. In addition, the Activity result is listed as “Non-Toxic” in the data set on Rattus norvegicus [7], “Non-Toxic” in the data set with Rattus norvegicus [8] and 24% in the data set with Rattus norvegicus [9].
